From PubChem BioAssay
Most compounds without a hit are left out; they make up all but 10% or so of the library.
Diaphorase act – compounds boosting diaphorase resazurin reduction – biochemical, uHTS, resorufin fluorescence, counter-screen for diaphorase-coupled primary assays, primary screen; AID 1229, 2008; 190,000 compounds, 0.005% hits; Diaphorase/resazurin coupled assay, 16 min; stronger effect = higher value; 1 = vehicle wells, 0 = NADH-free wells; activation factor at 20 µM;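 active means diaphorase activity raised at least twofold by the compound at 20 µM; inactive means activation factor below 2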
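test system = bacterial diaphorase enzyme (C. kluyveri) | quantity = enzyme 0.07 U/mL final | reagent = NADH substrate 0.114 mM plus resazurin dye 0.1 mM, final | incubation = 16 min enzyme reaction, ambient temperature | buffer or medium = HEPES pH 7.4 buffer with MgCl2 and Tween 20 | signal = fluorescence of resorufin, 544 nm excitation, 590 nm emission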
WT yeast gro inh – growth inhibition of WT strain, primary screen, mitochondrial fusion inhibitor project, WT and mutant strains, chemical genetic | AID 1362, 2008 | inhibition, % at 10 µM | mitochondrial fusion phenotypic screen | 190,000 compounds, 2.1% hits; in the data active means inhibition above about 58%; tested in S. cerevisiae
PMI act – activators of human PMI, primary screen, biochemical, fluorescence intensity, near-Km mannose 6-phosphate; Mannose-6-phosphate isomerase (Homo sapiens), P34949; purified human PMI, coupled resazurin fluorescence, 20 min; stronger effect = higher value; 1 = vehicle control, 0 substrate-free wells; activation factor at 20 µM; 190,000 compounds, 0.005% hits; AID 1214, 2008;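 active means activation factor of 2 or more at 20 µM, relative to plate controls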
Target sequence (P34949 whole entry, looked up): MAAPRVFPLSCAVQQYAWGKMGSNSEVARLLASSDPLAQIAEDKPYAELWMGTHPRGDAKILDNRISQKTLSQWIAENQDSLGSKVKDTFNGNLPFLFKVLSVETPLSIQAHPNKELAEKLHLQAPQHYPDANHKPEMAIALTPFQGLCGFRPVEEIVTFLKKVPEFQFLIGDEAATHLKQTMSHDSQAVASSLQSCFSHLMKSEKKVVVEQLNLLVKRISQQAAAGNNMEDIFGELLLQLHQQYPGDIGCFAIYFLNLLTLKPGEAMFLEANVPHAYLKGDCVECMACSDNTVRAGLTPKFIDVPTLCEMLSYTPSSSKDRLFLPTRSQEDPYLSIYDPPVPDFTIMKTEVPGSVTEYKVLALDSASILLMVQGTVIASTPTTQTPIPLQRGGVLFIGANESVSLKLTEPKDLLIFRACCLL
Lmaj promast – Leishmania major promastigote growth inhibition, primary screen; Leishmania major promastigotes, resazurin fluorescence viability; inhibition, % at 10 µM; 200,000 compounds, 9% hits; in the data active means inhibition above about 50%;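 further: promastigotes grown with compound for 44 hours at 28 °C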
PMI act hi M6P – human PMI activators, high substrate, primary screen, biochemical, fluorescence intensity, near-saturating mannose 6-phosphate. coupled PMI enzyme assay, resazurin fluorescence, 20 min; stronger effect = higher value; 1 = untreated enzyme, 0 = substrate-free blank. 190,000 compounds, 0.34% hits. activation factor at 20 µM. AID 1216, 2008;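 active means activation factor of 2 or more at 20 µM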
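Test system: human phosphomannose isomerase with PGI, G6PDH, diaphorase coupling enzymes; amount: 15 ng/mL PMI; incubation: enzyme reaction with compound 20 min at room temperature; technique: resorufin fluorescence (Ex 544/Em 590 nm) from resazurin via diaphorase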
Each line names hits and unclear results; the compound was inactive in the other large screens.

O=C(Nc1cc2c3c(c1)C1CCCC1CN3CC1CCCC21)c1ccccc1 (centres undefined)	Lmaj promast 96.6
CC1(C)C(C=C(Cl)Cl)C1C(=O)Nc1ccc([N+](=O)[O-])cc1 (centres undefined)	Lmaj promast 87.8
CC(NC(=O)Cn1ncc(Cl)c(Cl)c1=O)C12CC3CC(CC(C3)C1)C2 (centres undefined)	WT yeast gro inh 64.4, Lmaj promast 100.3
CCN(CC)CCNC(=O)c1ccc(NC(=O)c2cn(-c3ccccc3)nc2-c2cccs2)cc1	Lmaj promast 100
Cc1ccc(-c2c[n+](CC(=O)Nc3nc(-c4ccc(F)cc4)cs3)c3n2CCC3)cc1	none
CCOC(=O)/C=C/C(=O)OCC(=O)Nc1ccc(Cl)cc1Cl	none
CSc1nc2ccccc2n1Cc1c(Cl)cccc1Cl	none
Cc1nn(CCCC(=O)Nc2cc(Oc3ccc(F)cc3)cc([N+](=O)[O-])c2)c(C)c1[N+](=O)[O-]	Lmaj promast 100.2
COCc1nnc(NC(C)=O)s1	none
COc1cc(CNCCCCO)ccc1OCc1ccccc1F	Lmaj promast 83.3
Cc1sc2ccccc2[n+]1CCC(C)S(=O)(=O)[O-] (centres undefined)	none
COc1n[nH]c(C(=O)NCc2ccccc2)c1[N+](=O)[O-]	none
O=S(=O)(c1ccc(Cl)c(NC(=S)Nc2ccccc2N2CCOCC2)c1)N1CCOCC1	none
Cc1cccc(C(=O)O/N=C(\N)c2cccc([N+](=O)[O-])c2)c1	none
Cc1ccc(CC(NC(=O)c2ccccc2)C(=O)NC(CC(C)C)C(=O)O)cc1 (centres undefined)	none
Cc1ccc(Nc2nc(N)nc(CN3CCN(Cc4ccc5c(c4)OCO5)CC3)n2)cc1Cl	Lmaj promast 70.1
CC12COC3(C(N)=O)CC1CCC32C (centres undefined)	none
CCOCCCNCc1ccc(OCc2ccccc2C)c(OC)c1	Lmaj promast 98.5
CCOC(=O)c1cc2c(ccn2C)n1CC(=O)N1CCN(c2ccccc2)CC1	none
C=CCNCCCCOc1c(Cl)cc(C)cc1Br	Lmaj promast 98.8
CCS(=O)(=O)c1nc(S(=O)(=O)c2ccc(Cl)cc2)c(N2CCc3ccccc3C2)s1	Lmaj promast 51
COc1ccc(-n2c(-c3ccc(Br)cc3)c[n+]3c2CCC3)cc1	Lmaj promast 100.0
Cc1cccc(Nc2cc(C)c3c(O)cccc3n2)c1C	Lmaj promast 99
CCc1c(C)c(C#N)c2nc3ccccc3n2c1NCC1CCCO1 (centres undefined)	Lmaj promast 68.1
O=C(NCc1ccc(Cl)cc1Cl)C(=O)N1CCCCC1	none
O=C1C2C3C=CC(C4CC34)C2C(=O)N1/N=C/c1cccs1 (centres undefined)	none
COc1ccc(-n2c(C)cc(/C=N/Nc3nc(N4CCOCC4)nc(N4CCOCC4)n3)c2C)cc1	Lmaj promast 98
Fc1ccccc1NC(=S)N1CCN(Cc2ccc3c(c2)OCO3)CC1	none
CC1(C)CC2(CC(c3ccccc3)Oc3cc(O)ccc32)NC(=S)N1 (centres undefined)	none
O=C(c1cccs1)N1CCN(C2CCN(Cc3ccccc3)CC2)CC1	Lmaj promast 90.9
CCOC(=O)c1c(-c2ccccc2)oc2ccc(O)c(CN(C)C)c12	Lmaj promast 100
CCN(CC)C(=O)C1CC(=O)N(c2ccc(F)c(Cl)c2)C1 (centres undefined)	WT yeast gro inh 59
COc1ccc(Cn2c(/C=C/c3ccccc3)nc3ccccc32)cc1	none
Cc1nn(Cc2ccc(Cl)cc2Cl)c(C)c1NC(=O)NC12CC3CC(CC(C3)C1)C2	WT yeast gro inh 67.6, Lmaj promast 99.8
CC(=O)Nc1ccc(/C(C)=N/Nc2nc(Nc3cccc4ccccc34)nc(N3CCOCC3)n2)cc1	Lmaj promast 57.9
COc1ccc(NCC(=O)Nc2ccc(Cl)cc2C)c(OC)c1	Lmaj promast 99
O=C(COn1nnc2ccccc21)N1CCN(Cc2ccccc2)CC1	none
COc1ccccc1NC(=O)c1cc(Sc2nncn2C)nc2ccccc12	none
Cc1ccc(S(=O)(=O)NC(C(=O)N2CCOCCOCCOCC2)c2ccccc2)cc1 (centres undefined)	none
Cc1nn2c(N3CCN(c4ccccn4)CC3)cc(C(C)C)nc2c1-c1ccccc1	WT yeast gro inh 97
CC(C)=CC(=O)N1CCC(N2CCC(C(=O)N3CCOCC3)CC2)CC1	none
O=C(O)c1ccc(-c2cccc(Cl)c2)o1	none (no result: Diaphorase act, WT yeast gro inh, PMI act, PMI act hi M6P)
O=C(/C=C/c1ccccc1[N+](=O)[O-])N1CCCCC1	none
C=CCNC(=O)/C(C#N)=C\c1cc(Cl)c(OCC)c(OC)c1	Lmaj promast 85.5
N#C/C(=C\c1ccccc1[N+](=O)[O-])C(=O)NC1CCCCC1	WT yeast gro inh 58, Lmaj promast 100
CC(C)(C)c1ccc(NC(=O)COC(=O)c2ccc([N+](=O)[O-])s2)cc1	WT yeast gro inh 92, Lmaj promast 58
COc1ccc(C[C@H]2CN3C(=NC[C@@H]3C(C)C)N2C[C@H](C)NC(=O)c2ccc(C)c(Br)c2)cc1	Lmaj promast 68
COc1ccc(NC(=O)N2CCN(c3cccc(C(F)(F)F)c3)CC2)cc1OC	none
Cc1cc(-n2c(C)cc(C(=O)CSc3ccc4c(c3)OCCO4)c2C)no1	none
CC(C)CN=c1cc(-c2ccccc2)oc2ccc(Cl)cc12	none
O=C(O)c1ccccc1C(=O)c1ccc(Br)s1	none
Cc1ccc(C(c2nnnn2C2CCCCC2)N(C)C2CCCCC2)cc1 (centres undefined)	WT yeast gro inh 81, Lmaj promast 72
COc1cc(/C=C/C(=O)O)cc(S(=O)(=O)Nc2cccc(SC)c2)c1OC	none
O=C(Cc1ccc(S(=O)(=O)N2CCCC2)s1)Nc1nc2c(s1)CCCC2	Lmaj promast 85
NC(=NCCc1ccc(Cl)cc1)NS(=O)(=O)c1ccc(F)cc1	none
COc1ccc(N=CC2=C(Nc3ccc(OC)cc3)c3c(C)nn(-c4ccccn4)c3CC2)cc1	Lmaj promast 100 (no result: Diaphorase act, WT yeast gro inh, PMI act, PMI act hi M6P)
Cc1coc2cc3oc(=O)c4c(c3cc12)CCC4	none
Nc1ccc(C2=Nc3cccc4cccc(c34)N2)cc1	none
O=C(Nc1ccccc1F)C(=Cc1sc(N2CCOCC2)nc1-c1ccccc1)C(=O)Nc1ccccc1F	Lmaj promast 53.0
Cc1ccccc1Nc1nc(NCc2ccco2)c2ccccc2n1	WT yeast gro inh 79.2, Lmaj promast 100.5
CCc1ccc2c(c1)cc(C)c1nnc(SCC(=O)Nc3cc(OC)c(OC)cc3C(=O)O)n12	none
CC(NC(=O)CSc1nnc(-c2cccc(S(=O)(=O)N3CCCCC3)c2)o1)C12CC3CC(CC(C3)C1)C2 (centres undefined)	Lmaj promast 96
Cc1ccccc1C(=O)Nc1c2c(nc3ccccc13)CCCC2	none
CCOC(=O)c1c(NC(=O)C2CC(Cl)=CCC2C(=O)O)sc2c1CC(C)(C)OC2 (centres undefined)	none
O=C(CN1CCSC1=NCc1ccccc1)c1ccccc1	none
